Assay results reported in ChEMBL document CHEMBL1140904, “Synthesis and analysis of novel glycerolipids for the treatment of metabolic syndrome” (J Med Chem, 2009).

Experiments:
Rattus norvegicus [1] = assay: Decrease in plasma triacylglycerol level in po dosed Wistar rat after 6 days; assay type: functional, organism-based
Summary of the method: (§1)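 Male Wistar rats (170-210 g), housed in pairs with chow and water, were gavaged once daily for 6 days with test lipid in 0.5% (w/v) carboxymethylcellulose at 85 or 250 µmol TTA-equivalent per animal. Controls received palmitic acid in CMC. Plasma triacylglycerol and cholesterol were measured with an enzymatic kit, and liver levels were also determined. Values are mean ± SD, n=5 rats.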

Rattus norvegicus [2] = assay: Effect on fatty acid composition in Wistar rat assessed as change in plasma MUFA level at 85 uM, po after 6 days; assay type: functional
Liver [3] = assay: Drug level in Wistar rat liver at 250 uM, po after 6 days; assay type: ADME, organism-based; details: in vivo, 144 h
Summary of the method: (§2)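 Male Wistar rats were gavaged once daily for 6 days with compound in 0.5% CMC at 85 or 250 µmol TTA-equivalent per animal. Controls received palmitic acid. Liver was homogenized in 0.25 M sucrose/10 mM HEPES pH 7.4/1 mM EDTA at 0-4 °C. Lipids were extracted with chloroform:methanol 2:1 and spiked with 21:0 internal standard. Fatty acids were BF3-methanol transesterified and quantified as wt%. Values are mean ± SD, n=5.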

Rattus norvegicus [4] = assay: Effect on fatty acid composition in Wistar rat assessed as change in liver saturated fatty acid level at 250 uM, po after 6 days; assay type: functional; summary of the method: as §2
Rattus norvegicus [5] = assay: Effect on fatty acid composition in Wistar rat assessed as change in liver LCPUFA, n-6 level at 250 uM, po after 6 days; assay type: functional; summary of the method: as §2
Rattus norvegicus [6] = assay: Effect on fatty acid composition in Wistar rat assessed as change in plasma saturated fatty acid level at 250 uM, po after 6 days; assay type: functional
Rattus norvegicus [7] = assay: Effect on fatty acid composition in Wistar rat assessed as change in liver PUFA level at 85 uM, po after 6 days; assay type: functional; summary of the method: as §2
Rattus norvegicus [8] = assay: Effect on fatty acid composition in Wistar rat assessed as change in liver LCn-6/18:2 level at 85 uM, po after 6 days; assay type: functional; summary of the method: as §2
Rattus norvegicus [9] = assay: Effect on fatty acid composition in Wistar rat assessed as change in plasma 18;2, n-6 level at 85 uM, po after 6 days; assay type: functional
Rattus norvegicus [10] = assay: Plasma concentration in Wistar rat at 85 uM, po after 6 days; assay type: ADME, organism-based; details: in vivo, 144 h
Rattus norvegicus [11] = assay: Effect on fatty acid composition in Wistar rat assessed as change in plasma MUFA level at 250 uM, po after 6 days; assay type: functional
Rattus norvegicus [12] = assay: Effect on fatty acid composition in Wistar rat assessed as change in liver MUFA level at 85 uM, po after 6 days; assay type: functional; summary of the method: as §2
Rattus norvegicus [13] = assay: Decrease in plasma cholesterol level in po dosed Wistar rat after 6 days; assay type: functional, organism-based; summary of the method: as §1
Rattus norvegicus [14] = assay: Effect on fatty acid composition in Wistar rat assessed as change in plasma LCPUFA, n-6 level at 85 uM, po after 6 days; assay type: functional
Rattus norvegicus [15] = assay: Effect on fatty acid composition in Wistar rat assessed as change in liver MUFA level at 250 uM, po after 6 days; assay type: functional; summary of the method: as §2
Liver [16] = assay: Drug level in Wistar rat liver at 85 uM, po after 6 days; assay type: ADME, organism-based; details: in vivo, 144 h; summary of the method: as §2
Rattus norvegicus [17] = assay: Effect on fatty acid composition in Wistar rat assessed as change in liver saturated fatty acid level at 85 uM, po after 6 days; assay type: functional; summary of the method: as §2
Rattus norvegicus [18] = assay: Effect on fatty acid composition in Wistar rat assessed as change in liver LCn-6/18:2 level at 250 uM, po after 6 days; assay type: functional; summary of the method: as §2
Rattus norvegicus [19] = assay: Plasma concentration in Wistar rat at 250 uM, po after 6 days; assay type: ADME, organism-based; details: in vivo, 144 h
Rattus norvegicus [20] = assay: Effect on fatty acid composition in Wistar rat assessed as change in liver 18;2, n-6 level at 250 uM, po after 6 days; assay type: functional; summary of the method: as §2
Rattus norvegicus [21] = assay: Effect on fatty acid composition in Wistar rat assessed as change in plasma LCn-6/18:2 level at 85 uM, po after 6 days; assay type: functional
Rattus norvegicus [22] = assay: Effect on fatty acid composition in Wistar rat assessed as change in liver LCPUFA, n-6 level at 85 uM, po after 6 days; assay type: functional; summary of the method: as §2
Rattus norvegicus [23] = assay: Effect on fatty acid composition in Wistar rat assessed as change in plasma PUFA level at 85 uM, po after 6 days; assay type: functional
Rattus norvegicus [24] = assay: Effect on fatty acid composition in Wistar rat assessed as change in plasma LCn-6/18:2 level at 250 uM, po after 6 days; assay type: functional
Rattus norvegicus [25] = assay: Induction of PPAR-alpha-regulated CPT2 activity in po dosed Wistar rat after 6 days; assay type: functional, organism-based
Summary of the method: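 Wistar rats were dosed orally for 6 days (85 or 250 µmol TTA-equivalent in 0.5% CMC; palmitic acid controls). CPT-II activity was measured in the liver mitochondrial fraction, prepared from sucrose/HEPES pH 7.4/EDTA homogenate at 0-4 °C. Means ± SD from 5 rats per group.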

Rattus norvegicus [26] = assay: Effect on fatty acid composition in Wistar rat assessed as change in plasma PUFA level at 250 uM, po after 6 days; assay type: functional
Rattus norvegicus [27] = assay: Induction of PPAR-alpha-regulated HMG-CoA synthase activity in po dosed Wistar rat after 6 days; assay type: functional, organism-based
Summary of the method: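 Wistar rats were gavaged daily for 6 days at 85 or 250 µmol TTA-equivalent in 0.5% CMC, with palmitic acid controls. HMG-CoA synthase activity was assayed in the liver postnuclear fraction by the Clinkenbeard method. Mean ± SD, 5 rats/group.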

Rattus norvegicus [28] = assay: Induction of PPAR-alpha-regulated fatty acyl-CoA oxidase activity in po dosed Wistar rat after 6 days; assay type: functional, organism-based
Summary of the method: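 Rats were dosed by gastric intubation for 6 days at 85 or 250 µmol TTA-equivalent in 0.5% CMC, with palmitic acid controls. Fatty acyl-CoA oxidase was measured in the liver postnuclear fraction by a coupled assay, following H2O2 production as the rise in dichlorofluorescein absorbance with palmitoyl-CoA. Mean ± SD, n=5.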

Rattus norvegicus [29] = assay: Effect on fatty acid composition in Wistar rat assessed as change in plasma LCPUFA, n-6 level at 250 uM, po after 6 days; assay type: functional
Rattus norvegicus [30] = assay: Increase in [1-14C]palmitoyl-CoA oxidation in po dosed Wistar rat liver homogenate after 6 days; assay type: functional, organism-based
Summary of the method: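 Rats were dosed by gastric intubation for 6 days with 85 or 250 µmol TTA-equivalent in 0.5% CMC, with palmitic acid controls. Liver was homogenized in 0.25 M sucrose, 10 mM HEPES pH 7.4, 1 mM EDTA at 0-4 °C. Palmitoyl-CoA oxidation was read as acid-soluble products from [1-14C]-palmitoyl-CoA in the postnuclear fraction. Mean ± SD, n=5.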

Rattus norvegicus [31] = assay: Effect on fatty acid composition in Wistar rat assessed as change in liver 18;2, n-6 level at 85 uM, po after 6 days; assay type: functional; summary of the method: as §2
Rattus norvegicus [32] = assay: Effect on fatty acid composition in Wistar rat assessed as change in plasma 18;2, n-6 level at 250 uM, po after 6 days; assay type: functional
Rattus norvegicus [33] = assay: Effect on fatty acid composition in Wistar rat assessed as change in plasma saturated fatty acid level at 85 uM, po after 6 days; assay type: functional
Rattus norvegicus [34] = assay: Effect on fatty acid composition in Wistar rat assessed as change in liver PUFA level at 250 uM, po after 6 days; assay type: functional; summary of the method: as §2

SMILES: CCCCCCCCCCCCCCSCC(=O)O [TETRADECYLTHIOACETIC ACID]
- Activity (Rattus norvegicus [1]): Dose-dependent effect
- Activity (Rattus norvegicus [2]): 23.49%
- Drug uptake (Liver [3]): 2.03%
- Activity (Rattus norvegicus [4]): 38.71%
- Activity (Rattus norvegicus [5]): 27.66%
- Activity (Rattus norvegicus [6]): 35%
- Activity (Rattus norvegicus [7]): 5.44%
- Activity (Rattus norvegicus [8]): 2.34%
- Activity (Rattus norvegicus [9]): 18.46%
- Drug uptake (Rattus norvegicus [10]): 0.32%
- Activity (Rattus norvegicus [11]): 21.32%
- Activity (Rattus norvegicus [12]): 17.35%
- Activity (Rattus norvegicus [13]): Dose-dependent effect
- Activity (Rattus norvegicus [14]): 18.75%
- Activity (Rattus norvegicus [15]): 16.86%
- Drug uptake (Liver [16]): 0.36%
- Activity (Rattus norvegicus [17]): 39.67%
- Activity (Rattus norvegicus [18]): 2.56 dimensionless ratio
- Drug uptake (Rattus norvegicus [19]): 1.6%
- Activity (Rattus norvegicus [20]): 11.02%
- Activity (Rattus norvegicus [21]): 1.03%
- Activity (Rattus norvegicus [22]): 25.7%
- Activity (Rattus norvegicus [23]): 2.47%
- Activity (Rattus norvegicus [24]): 1.06%
- Activity (Rattus norvegicus [25]): Dose-dependent effect
- Activity (Rattus norvegicus [26]): 2.24%
- Activity (Rattus norvegicus [27]): Dose-dependent effect
- Activity (Rattus norvegicus [28]): Dose-dependent effect
- Activity (Rattus norvegicus [29]): 20.82%
- Activity (Rattus norvegicus [30]): Dose-dependent effect
- Activity (Rattus norvegicus [31]): 11.15%
- Activity (Rattus norvegicus [32]): 19.68%
- Activity (Rattus norvegicus [33]): 36.02%
- Activity (Rattus norvegicus [34]): 4.94%
